In ChEMBL document CHEMBL1926642, “Relevance of the C-5 position to schweinfurthin induced cytotoxicity” (2011):

Tests used:
Assay type in all cases: functional
CCRF-CEM = assay: Growth inhibition of human CCRF-CEM cells after 48 hrs by sulforhodamine B assay
HL-60(TB) = assay: Growth inhibition of human HL-60(TB) cells after 48 hrs by sulforhodamine B assay; conditions: HL-60, 48 h
Outline: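 Run in the NCI 60 cell-line screen as the full 5-dose assay that follows initial single-dose testing; GI50 is read from the dose series.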

RPMI-8226 = assay: Growth inhibition of human RPMI8226 cells after 48 hrs by sulforhodamine B assay; conditions: RPMI-8226, 48 h
EKVX = assay: Growth inhibition of human EKVX cells after 48 hrs by sulforhodamine B assay
NCI-H23 = assay: Growth inhibition of human NCI-H23 cells after 48 hrs by sulforhodamine B assay; conditions: NCI-H23, 48 h
A549 = assay: Growth inhibition of human A549 cells after 48 hrs by sulforhodamine B assay; conditions: A549, 48 h
NCI-H522 = assay: Growth inhibition of human NCI-H522 cells after 48 hrs by sulforhodamine B assay; conditions: NCI-H522, 48 h
HCC 2998 = assay: Growth inhibition of human HCC2998 cells after 48 hrs by sulforhodamine B assay; conditions: HCC 2998, 48 h
HCT-116 = assay: Growth inhibition of human HCT116 cells after 48 hrs by sulforhodamine B assay; conditions: HCT-116, 48 h
SW-620 = assay: Growth inhibition of human SW620 cells after 48 hrs by sulforhodamine B assay; conditions: SW-620, 48 h
SF-268 = assay: Growth inhibition of human SF268 cells after 48 hrs by sulforhodamine B assay; conditions: SF-268, 48 h
SF-539 = assay: Growth inhibition of human SF539 cells after 48 hrs by sulforhodamine B assay; conditions: SF-539, 48 h
SNB-19 = assay: Growth inhibition of human SNB19 cells after 48 hrs by sulforhodamine B assay; conditions: SNB-19, 48 h
U-251 = assay: Growth inhibition of human U251 cells after 48 hrs by sulforhodamine B assay; conditions: U-251, 48 h
LOX IMVI = assay: Growth inhibition of human LOXIMVI cells after 48 hrs by sulforhodamine B assay
MDA-MB-435 = assay: Growth inhibition of human MDA-MB-435 cells after 48 hrs by sulforhodamine B assay; conditions: MDA-MB-435, 48 h
SK-MEL-2 = assay: Growth inhibition of human SK-MEL-2 cells after 48 hrs by sulforhodamine B assay; conditions: SK-MEL-2, 48 h
SK-MEL-28 = assay: Growth inhibition of human SK-MEL-28 cells after 48 hrs by sulforhodamine B assay; conditions: SK-MEL-28, 48 h
SK-MEL-5 = assay: Growth inhibition of human SK-MEL-5 cells after 48 hrs by sulforhodamine B assay; conditions: SK-MEL-5, 48 h
IGROV-1 = assay: Growth inhibition of human IGROV1 cells after 48 hrs by sulforhodamine B assay; conditions: IGROV-1, 48 h
OVCAR-3 = assay: Growth inhibition of human OVCAR3 cells after 48 hrs by sulforhodamine B assay; conditions: OVCAR-3, 48 h
OVCAR-4 = assay: Growth inhibition of human OVCAR4 cells after 48 hrs by sulforhodamine B assay; conditions: OVCAR-4, 48 h
OVCAR-5 = assay: Growth inhibition of human OVCAR5 cells after 48 hrs by sulforhodamine B assay; conditions: OVCAR-5, 48 h
OVCAR-8 = assay: Growth inhibition of human OVCAR8 cells after 48 hrs by sulforhodamine B assay; conditions: OVCAR-8, 48 h
SK-OV-3 = assay: Growth inhibition of human SKOV3 cells after 48 hrs by sulforhodamine B assay; conditions: SK-OV-3, 48 h
A498 = assay: Growth inhibition of human A498 cells after 48 hrs by sulforhodamine B assay; conditions: A498, 48 h
CAKI-1 = assay: Growth inhibition of human Caki1 cells after 48 hrs by sulforhodamine B assay; conditions: CAKI-1, 48 h
RXF 393 = assay: Growth inhibition of human RXF393 cells after 48 hrs by sulforhodamine B assay; conditions: RXF 393, 48 h
MDA-MB-231 = assay: Growth inhibition of human MDA-MB-231/ATCC cells after 48 hrs by sulforhodamine B assay; conditions: MDA-MB-231, 48 h
[1] = Growth inhibition of human Hs 578T cells after 48 hrs by sulforhodamine B assay
BT-549 = assay: Growth inhibition of human BT549 cells after 48 hrs by sulforhodamine B assay; conditions: BT-549, 48 h
[2] = read-out: pLC50 (the source's name) (converted)

For `COCOc1cc(/C=C/c2cc(CO)c3c(c2)C[C@@H]2C(C)(C)[C@H](O)CC[C@@]2(C)O3)cc(OC)c1C/C=C(\C)CCC=C(C)C`, the GI50 (CCRF-CEM) was 1.02 µM, the LC50 (CCRF-CEM) was greater than 100 µM and the TGI (CCRF-CEM; read-out: pTGI (converted)) was greater than 100 µM. For the same compound, the GI50 (HL-60(TB)) was 0.661 µM, the CC50 (HL-60(TB); [2]) was greater than 100 µM and the TGI (HL-60(TB); read-out: pTGI (converted)) was 33.9 µM. It also gave a GI50 (RPMI-8226) of 0.479 µM, an LC50 (RPMI-8226) greater than 100 µM and a TGI (RPMI-8226; read-out: pTGI (converted)) greater than 100 µM. The GI50 (EKVX) was 4.47 µM, the LC50 (50% lethal concentration) (EKVX) was greater than 100 µM and the TGI (EKVX; read-out: pTGI (converted)) was 83.2 µM. For the same compound, the GI50 (NCI-H23) was 4.17 µM, the LC50 (NCI-H23) was 74.1 µM and the TGI (NCI-H23; read-out: pTGI (converted)) was 24.5 µM. It also gave an LC50 (A549) greater than 100 µM, a GI50 (A549; read-out: GI50) of 1.41 µM and a GI50 (A549; read-out: pGI50 (converted)) of 0.977 µM. For the same compound, the TGI (A549; read-out: pTGI (converted)) was 26.9 µM, the GI50 (NCI-H522) was 10.5 µM and the LC50 (NCI-H522) was 77.6 µM. For the same compound, the TGI (NCI-H522; read-out: pTGI (converted)) was 28.2 µM, the GI50 (HCC 2998) was 10.7 µM and the LC50 (HCC 2998) was 70.8 µM. It also gave a TGI (HCC 2998; read-out: pTGI (converted)) of 27.5 µM, a GI50 (HCT-116) of 3.47 µM and an LC50 (HCT-116) of 45.7 µM. For the same compound, the TGI (HCT-116; read-out: pTGI (converted)) was 18.2 µM, the GI50 (SW-620) was 1.95 µM and the LC50 (SW-620) was 67.6 µM. The TGI (SW-620; read-out: pTGI (converted)) was 13.5 µM, the GI50 (SF-268) was 4.07 µM and the LC50 (SF-268) was 55 µM. For the same compound, the TGI (SF-268; read-out: pTGI (converted)) was 20.9 µM, the GI50 (SF-539) was 0.141 µM and the LC50 (SF-539) was greater than 100 µM. For the same compound, the TGI (SF-539; read-out: pTGI (converted)) was 12.6 µM, the GI50 (SNB-19) was 11.2 µM and the LC50 (SNB-19) was 77.6 µM. The TGI (SNB-19; read-out: pTGI (converted)) was 29.5 µM, the GI50 (U-251) was 0.275 µM and the LC50 (U-251) was 53.7 µM. It also gave a TGI (U-251; read-out: pTGI (converted)) of 15.5 µM, a GI50 (LOX IMVI) of 0.55 µM and an LC50 (LOX IMVI) of 18.2 µM. It also gave a TGI (LOX IMVI; read-out: pTGI (converted)) of 3.02 µM, a GI50 (MDA-MB-435) of 1.38 µM and an LC50 (MDA-MB-435) greater than 100 µM. For the same compound, the TGI (MDA-MB-435; read-out: pTGI (converted)) was 56.2 µM, the GI50 (SK-MEL-2) was 17.8 µM and the LC50 (SK-MEL-2) was greater than 100 µM. For the same compound, the TGI (SK-MEL-2; read-out: pTGI (converted)) was 66.1 µM, the GI50 (SK-MEL-28) was 1.2 µM and the CC50 (SK-MEL-28; [2]) was greater than 100 µM. The TGI (SK-MEL-28; read-out: pTGI (converted)) was 30.9 µM, the GI50 (SK-MEL-5) was 2.24 µM and the LC50 (SK-MEL-5) was 40.7 µM. The TGI (SK-MEL-5; read-out: pTGI (converted)) was 12.3 µM, the GI50 (IGROV-1) was 15.8 µM and the LC50 (IGROV-1) was greater than 100 µM. It also gave a TGI (IGROV-1; read-out: pTGI (converted)) greater than 100 µM, a GI50 (OVCAR-3) of 12.6 µM and an LC50 (OVCAR-3) of 60.3 µM. For the same compound, the TGI (OVCAR-3; read-out: pTGI (converted)) was 27.5 µM, the GI50 (OVCAR-4) was 7.24 µM and the LC50 (OVCAR-4) was greater than 100 µM. For the same compound, the TGI (OVCAR-4; read-out: pTGI (converted)) was 44.7 µM, the GI50 (OVCAR-5) was 6.61 µM and the LC50 (OVCAR-5) was greater than 100 µM. The TGI (OVCAR-5; read-out: pTGI (converted)) was 41.7 µM, the GI50 (OVCAR-8) was 11 µM and the LC50 (OVCAR-8) was 77.6 µM. The TGI (OVCAR-8; read-out: pTGI (converted)) was 29.5 µM, the GI50 (SK-OV-3) was 19.5 µM and the LC50 (SK-OV-3) was greater than 100 µM. For the same compound, the TGI (SK-OV-3; read-out: pTGI (converted)) was 81.3 µM, the GI50 (A498) was 0.933 µM and the LC50 (A498) was 50.1 µM. For the same compound, the TGI (A498; read-out: pTGI (converted)) was 19.5 µM, the GI50 (CAKI-1) was 0.813 µM and the LC50 (CAKI-1) was greater than 100 µM. For the same compound, the TGI (CAKI-1; read-out: pTGI (converted)) was 15.1 µM, the GI50 (RXF 393) was 0.0661 µM and the LC50 (50% lethal concentration) (RXF 393) was 2.69 µM. The TGI (RXF 393; read-out: pTGI (converted)) was 0.355 µM, the GI50 (MDA-MB-231) was 1.62 µM and the CC50 (MDA-MB-231; [2]) was 57.5 µM. The TGI (MDA-MB-231; read-out: pTGI (converted)) was 14.5 µM, the GI50 [1] was 0.55 µM and the CC50 [1, 2] was greater than 100 µM. It also gave a TGI ([1]; read-out: pTGI (converted)) greater than 100 µM, a GI50 (BT-549) of 1.38 µM and an LC50 (BT-549) of 50.1 µM. It also gave a TGI (BT-549; read-out: pTGI (converted)) of 17.8 µM.
